Several values for one entry are separate records, joined by “and”; a condition that tells them apart may be missing. Equal entries are not always repeated.
Experiments:
Format in all cases: functional
[1] = target: 5-hydroxytryptamine receptor 2A (Rattus norvegicus) (UniProt P14842); assay: Efficacy against 5-hydroxytryptamine 2A receptor
[2] = tested on: Rattus norvegicus; assay: Percentage of animals failing to emit 50 lever presses within 15 min in rats at a compound dose of 0.1 mg/kg
Summary of the method: (§1)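 Two-lever drug discrimination in male Sprague–Dawley rats (200–220 g at start), trained against saline on LSD tartrate (0.08 mg/kg), DOI HCl (0.4 mg/kg) or LY293284 (0.025 mg/kg). FR50 food-pellet reinforcement, levers counterbalanced, 15-min sessions at 22–24 °C. %D is the share of tested rats not completing 50 lever presses within 15 min.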

[3] = tested on: Rattus norvegicus; assay: Percentage of animals failing to emit 50 lever presses within 15 min in rats at a compound dose of 0.2 mg/kg; summary of the method: as §1
[4] = tested on: Rattus norvegicus; assay: Percentage of animals failing to emit 50 lever presses within 15 min in rats at a compound dose of 0.4 mg/kg; summary of the method: as §1
[5] = tested on: Rattus norvegicus; assay: Percentage of animals emitting >80% of lever presses in rats at a compound dose of 0.28 uM/Kg
Summary of the method: (§2)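 Male Sprague–Dawley rats (200–220 g) in a two-lever, FR50 food-reinforced task. Rats were trained to discriminate saline from LSD tartrate (0.08 mg/kg), DOI HCl (0.4 mg/kg) or LY293284 (0.025 mg/kg) in 15-min sessions. %SDL is the share of rats making over 80% of presses on the drug lever. %D is the share failing to make 50 presses within 15 min. ED50 by Litchfield–Wilcoxon log-probit.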

[6] = tested on: Rattus norvegicus; assay: Percentage of animals emitting >80% of lever presses in rats at a compound dose of 0.56 uM/Kg; summary of the method: as §2
[7] = tested on: Rattus norvegicus; assay: Percentage of animals emitting >80% of lever presses in rats at a compound dose of 1.12 uM/Kg; summary of the method: as §2
[8] = tested on: Rattus norvegicus; assay: Percentage of animals failing to emit 50 lever presses within 15 min in rats at a compound dose of 0.02 mg/kg; summary of the method: as §1
[9] = tested on: Rattus norvegicus; assay: Percentage of animals failing to emit 50 lever presses within 15 min in rats at a compound dose of 0.027 mg/kg; summary of the method: as §1
[10] = tested on: Rattus norvegicus; assay: Percentage of animals failing to emit 50 lever presses within 15 min in rats at a compound dose of 0.005 mg/kg; summary of the method: as §1
[11] = tested on: Rattus norvegicus; assay: Percentage of animals failing to emit 50 lever presses within 15 min in rats at a compound dose of 0.01 mg/kg; summary of the method: as §1
[12] = tested on: Rattus norvegicus; assay: Percentage of animals emitting >80% of lever presses in rats at a compound dose of 0.030 uM/Kg; summary of the method: as §2
[13] = tested on: Rattus norvegicus; assay: Percentage of animals emitting >80% of lever presses in rats at a compound dose of 0.060 uM/Kg; summary of the method: as §2
[14] = tested on: Rattus norvegicus; assay: Percentage of animals emitting >80% of lever presses in rats at a compound dose of 0.080 uM/Kg; summary of the method: as §2
[15] = tested on: Rattus norvegicus; assay: Percentage of animals emitting >80% of lever presses in rats at a compound dose of 0.015 uM/Kg; summary of the method: as §2

5-hydroxytryptamine receptor 2A (Rattus norvegicus), sequence (P14842 whole entry): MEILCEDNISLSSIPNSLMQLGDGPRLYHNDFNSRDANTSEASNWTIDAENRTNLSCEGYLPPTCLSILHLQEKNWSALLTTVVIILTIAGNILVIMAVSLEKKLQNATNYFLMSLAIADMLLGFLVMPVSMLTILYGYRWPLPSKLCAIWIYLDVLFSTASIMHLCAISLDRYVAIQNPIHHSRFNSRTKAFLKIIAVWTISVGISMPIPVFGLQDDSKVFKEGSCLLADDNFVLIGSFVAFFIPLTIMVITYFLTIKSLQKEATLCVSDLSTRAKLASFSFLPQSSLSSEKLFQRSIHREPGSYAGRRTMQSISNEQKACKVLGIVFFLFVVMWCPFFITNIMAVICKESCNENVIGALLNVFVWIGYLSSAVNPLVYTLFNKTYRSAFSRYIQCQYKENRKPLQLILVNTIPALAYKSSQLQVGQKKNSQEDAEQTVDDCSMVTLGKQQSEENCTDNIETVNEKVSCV

## COc1cc(CC(C)N)c(OC)cc1I (stereo not given)
[1]
  ED50: 0.3 µmol.kg-1 and 0.11 mg/kg
[2]
  D: 0%
[3]
  D: 10%
[4]
  D: 0%
[5]
  SDL: 56%
[6]
  SDL: 89%
[7]
  SDL: 100%

## CCCN(CCC)C1Cc2c[nH]c3ccc(C(C)=O)c(c23)C1 (stereo not given) [LY-293284]
[8]
  D: 0%
[9]
  D: 27%
[10]
  D: 8%
[11]
  D: 0%
[12]
  SDL: 45%
[13]
  SDL: 83%
[14]
  SDL: 100%
[15]
  SDL: 9%

Source: ChEMBL document CHEMBL1132613 (J Med Chem, 1999)
